Test results taken from ChEMBL document CHEMBL1123250, “Chloroalanyl antibiotic peptides: antagonism of their antimicrobial effects by L-alanine and L-alanyl peptides in gram-negative bacteria” (1986).
In brackets after ≈: the same amount, converted by molar mass.

Tests used:
[1] = test system: Haemophilus influenzae; assay: Compound was tested for antibacterial activity against Hemophilus influenzae; assay type: functional
Summary of the method: (§1)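 Inoculum made from colonies grown overnight on chocolate or blood agar, resuspended in liquid medium to 10' cfu/mL. Applied by Steers replicator to serial 2-fold peptide dilutions. Incubated overnight at 37 °C under 7% CO2. MIC = lowest concentration giving fewer than 10 colonies at 16-18 h.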

[2] = test system: Staphylococcus aureus; assay: Compound was tested for antibacterial activity against Staphylococcus aureus; assay type: functional
Summary of the method: (§2)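 Agar dilution MIC on defined peptide susceptibility agar. Inoculum made by growing overnight in liquid peptide susceptibility medium, then diluting to about 1 × 10^7 cfu/mL. Applied by Steers replicator to plates carrying serial 2-fold peptide dilutions. Incubated overnight at 37 °C. MIC = lowest concentration allowing growth of fewer than 10 colonies after 16-18 h.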

[3] = test system: Enterococcus faecalis; assay: Compound was tested for antibacterial activity against Streptococcus faecalis; assay type: functional; summary of the method: as §2
[4] = test system: Proteus mirabilis; assay: Compound was tested for antibacterial activity against Proteus mirabilis; assay type: functional; summary of the method: as §2
[5] = test system: Staphylococcus epidermidis; assay: Compound was tested for antibacterial activity against Staphylococcus epidermidis; assay type: functional; summary of the method: as §2
[6] = test system: Streptococcus agalactiae; assay: Compound was tested for antibacterial activity against Streptococcus agalactiae; assay type: functional; summary of the method: as §1
[7] = test system: Shigella flexneri; assay: Compound was tested for antibacterial activity against Shigella flexneri; assay type: functional; summary of the method: as §2
[8] = test system: Escherichia coli; assay: Compound was tested for antibacterial activity against Escherichia coli; assay type: functional; summary of the method: as §2
[9] = test system: Streptococcus pyogenes; assay: Compound was tested for antibacterial activity against Streptococcus pyogenes; assay type: functional; summary of the method: as §1
[10] = test system: Enterobacter cloacae; assay: Compound was tested for antibacterial activity against Enterobacter cloacae; assay type: functional; summary of the method: as §2
[11] = test system: Morganella morganii; assay: Compound was tested for antibacterial activity against Morganella morganii; assay type: functional; summary of the method: as §2
[12] = target: Alanine racemase, biosynthetic (Escherichia coli K-12) (UniProt P0A6B4); assay: Compound was tested for enzyme activity against alanine racemase; per mg protein
Alanine racemase, biosynthetic (Escherichia coli K-12), sequence (P0A6B4 whole entry): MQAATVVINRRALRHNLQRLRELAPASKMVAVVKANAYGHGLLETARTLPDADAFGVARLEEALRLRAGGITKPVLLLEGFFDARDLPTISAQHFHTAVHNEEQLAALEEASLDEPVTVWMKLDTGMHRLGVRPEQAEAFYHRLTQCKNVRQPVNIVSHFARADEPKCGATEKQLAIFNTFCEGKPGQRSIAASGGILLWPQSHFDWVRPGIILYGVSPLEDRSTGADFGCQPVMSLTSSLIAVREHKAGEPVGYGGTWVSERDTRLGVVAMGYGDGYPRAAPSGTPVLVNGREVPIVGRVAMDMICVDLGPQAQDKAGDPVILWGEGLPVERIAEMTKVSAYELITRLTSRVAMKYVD
Summary of the method: (§3)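 E. coli JSR-0 grown at 37 °C in Davis-Mingioli medium with Met/Pro (50 µg/mL) and Leu/Ile/Val (100 µg/mL). Some cultures had 5% sucrose or 500 µg/mL L-Ala. Agent added at ~100 Klett units; cells harvested after 30 min, washed and sonicated. Racemase read D→L in the supernatant, coupled to L-alanine dehydrogenase (NADH, 340 nm): 10 mM D-Ala, 5 mM NAD+, CHES pH 9.0, 37 °C.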

[13] = test system: Escherichia coli; assay: Compound was tested for enzyme activity against transaminase B; per mg protein
Summary of the method: (§4)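 Homogenates of E. coli JSR-0 taken 30 min after agent addition at ~100 Klett units (Davis-Mingioli medium with Met/Pro, Leu/Ile/Val, and in some cultures sucrose or L-Ala). Valine→α-ketoisovalerate transamination read in Tris-HCl pH 7.8 with pyridoxal phosphate and α-ketoglutarate at 37 °C. Timed aliquots derivatized with 2,4-dinitrophenylhydrazine; hydrazone read at 430 nm against a standard curve.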

[14] = target: Alanine racemase, biosynthetic (Escherichia coli K-12) (UniProt P0A6B4); assay: Compound was tested for enzyme activity against alanine racemase; per mg of protein; summary of the method: as §3
[15] = test system: Escherichia coli; assay: Compound was tested for enzyme activity against transaminase B; per mg of protein; summary of the method: as §4

Row | Compound | MIC [1] [µg/mL] | MIC [2] [µg/mL] | MIC [3] [µg/mL] | MIC [4] [µg/mL] | MIC [5] [µg/mL] | MIC [6] [µg/mL] | MIC [7] [µg/mL] | MIC [8] [µg/mL] | MIC [9] [µg/mL] | MIC [10] [µg/mL] | MIC [11] [µg/mL] | specific activity [12] [µmol/min/mg] | specific activity [13] [µmol/min/mg] | specific activity [14] [µmol/min/mg] | specific activity [15] [µmol/min/mg]
1 | CN[C@@H](C)C(=O)N[C@@H](CCl)C(=O)O | 12.5 (≈ 59.9 µM) | 0.39 (≈ 1.87 µM) | 100 (≈ 479 µM) | > 100 | 3.12 (≈ 15 µM) | 6.25 (≈ 30 µM) | 100 (≈ 479 µM) | 6.25 (≈ 30 µM) |  |  |  |  |  |  | 
2 | CCCC[C@H](N)C(=O)N[C@@H](CCl)C(=O)O | 25 (≈ 106 µM) | 0.0125 (≈ 0.0528 µM) | 3.12 (≈ 13.2 µM) | > 100 | 0.0125 (≈ 0.0528 µM) | < 0.1 | 3.12 (≈ 13.2 µM) | 3.12 (≈ 13.2 µM) | 25 (≈ 106 µM) | 6.25 (≈ 26.4 µM) | > 100 |  |  |  | 
3 | CC(C)[C@H](N)C(=O)N[C@@H](C)C(=O)N[C@@H](CCl)C(=O)O | > 100 | 0.05 (≈ 0.17 µM) | > 100 |  | 0.025 (≈ 0.0851 µM) | 3.12 (≈ 10.6 µM) | > 100 | > 100 | 0.1 (≈ 0.34 µM) |  |  |  |  |  | 
4 | CSCC[C@H](N)C(=O)N[C@@H](C)C(=O)N[C@@H](CCl)C(=O)O | > 100 | 0.05 (≈ 0.153 µM) | 6.25 (≈ 19.2 µM) | > 100 | 0.025 (≈ 0.0767 µM) | < 0.1 | > 100 | > 100 | 25 (≈ 76.7 µM) | > 100 | > 100 |  |  |  | 
5 | O=C(N[C@H](CO)[C@H](O)c1ccc([N+](=O)[O-])cc1)C(Cl)Cl |  |  |  |  |  |  |  |  |  |  |  | 0.0176 | 0.0541 |  | 
6 | N[C@@H](CCl)C(=O)N[C@@H](CCl)C(=O)N[C@@H](CCl)C(=O)O | 6.25 (≈ 18.7 µM) | 0.2 (≈ 0.598 µM) | < 0.1 |  | 0.1 (≈ 0.299 µM) | 0.78 (≈ 2.33 µM) | 6.25 (≈ 18.7 µM) | 25 (≈ 74.7 µM) | 0.39 (≈ 1.17 µM) |  |  |  |  |  | 
7 | CC[C@H](N)C(=O)N[C@@H](CCl)C(=O)O | < 0.1 | 0.025 (≈ 0.12 µM) | 6.25 (≈ 30 µM) | > 100 | 0.025 (≈ 0.12 µM) | < 0.1 | 1.56 (≈ 7.48 µM) | 1.56 (≈ 7.48 µM) | 12.5 (≈ 59.9 µM) | 25 (≈ 120 µM) | 50 (≈ 240 µM) |  |  |  | 
8 | C[C@H](N)C(=O)N[C@@H](C)C(=O)N[C@@H](CCl)C(=O)O | > 100 | 0.025 (≈ 0.0941 µM) | > 100 |  | 0.025 (≈ 0.0941 µM) | 12.5 (≈ 47 µM) | > 100 | > 100 | 0.2 (≈ 0.753 µM) |  |  |  |  |  | 
9 | NC(=O)CC[C@H](N)C(=O)N[C@@H](CCl)C(=O)O | > 100 | 0.05 (≈ 0.199 µM) | 0.78 (≈ 3.1 µM) | > 100 | 0.05 (≈ 0.199 µM) | 0.78 (≈ 3.1 µM) | > 100 | 1.56 (≈ 6.2 µM) | < 0.1 |  |  |  |  |  | 
10 | CCC[C@H](N)C(=O)N[C@@H](CCl)C(=O)O |  | 0.25 (≈ 1.12 µM) |  |  |  |  |  |  |  |  |  |  |  |  | 
11 | CSCC[C@H](N)C(=O)N[C@@H](CCl)C(=O)N[C@@H](CCl)C(=O)O | 0.39 (≈ 1.08 µM) | 0.025 (≈ 0.0694 µM) | 0.05 (≈ 0.139 µM) | > 100 | 0.0125 (≈ 0.0347 µM) | < 0.1 | 12.5 (≈ 34.7 µM) | 1.56 (≈ 4.33 µM) | 6.25 (≈ 17.3 µM) | > 100 | > 100 |  |  |  | 
12 | CC(C)C[C@H](N)C(=O)N[C@@H](CCl)C(=O)O | 6.25 (≈ 26.4 µM) | 0.025 (≈ 0.106 µM) | < 0.1 | 25 (≈ 106 µM) | 0.0125 (≈ 0.0528 µM) | 1.56 (≈ 6.59 µM) | 50 (≈ 211 µM) | 3.12 (≈ 13.2 µM) | < 0.1 |  |  |  |  |  | 
13 | CC[C@H](C)[C@H](N)C(=O)N[C@@H](CCl)C(=O)O | 6.25 (≈ 26.4 µM) | 0.025 (≈ 0.106 µM) | < 0.1 | 12.5 (≈ 52.8 µM) | 0.05 (≈ 0.211 µM) | 3.12 (≈ 13.2 µM) | 25 (≈ 106 µM) | 3.12 (≈ 13.2 µM) | < 0.1 |  |  |  |  |  | 
14 | NCC(=O)N[C@@H](CCl)C(=O)O | 0.2 (≈ 1.11 µM) | 0.025 (≈ 0.138 µM) | > 100 | > 100 | 0.05 (≈ 0.277 µM) | 0.39 (≈ 2.16 µM) | 1.56 (≈ 8.64 µM) | 3.12 (≈ 17.3 µM) | 0.05 (≈ 0.277 µM) | 1.56 (≈ 8.64 µM) | > 100 |  |  |  | 
15 | O=C(O)[C@H](CCl)NC(=O)[C@@H]1CCCN1 | 25 (≈ 113 µM) | 0.39 (≈ 1.77 µM) | < 0.1 | > 100 | 1.56 (≈ 7.07 µM) | 12.5 (≈ 56.6 µM) | > 100 | 6.25 (≈ 28.3 µM) | 6.25 (≈ 28.3 µM) |  |  |  |  |  | 
16 | C[C@H](N)C(=O)N[C@@H](CCl)C(=O)O |  |  |  |  | 0.0125 (≈ 0.0642 µM) |  |  |  |  |  |  |  |  | 0.0117 | 0
17 | CC(C)[C@H](N)C(=O)N[C@@H](CCl)C(=O)O | 12.5 (≈ 56.1 µM) | 0.025 (≈ 0.112 µM) | < 0.1 | 100 (≈ 449 µM) | < 0.0125 | 1.56 (≈ 7.01 µM) | > 100 | 1.56 (≈ 7.01 µM) | < 0.1 |  |  |  |  |  | 
18 | CSCC[C@H](N)C(=O)N[C@@H](CCl)C(=O)O |  |  |  | 50 (≈ 196 µM) |  |  |  |  | 1.56 (≈ 6.12 µM) |  | 50 (≈ 196 µM) |  |  |  | 
19 | N[C@@H](Cc1ccccc1)C(=O)N[C@@H](CCl)C(=O)O | 12.5 (≈ 46.2 µM) | 0.05 (≈ 0.185 µM) | 0.39 (≈ 1.44 µM) | 100 (≈ 369 µM) | 0.05 (≈ 0.185 µM) | 6.25 (≈ 23.1 µM) | 100 (≈ 369 µM) | 25 (≈ 92.3 µM) | < 0.1 |  |  |  |  |  | 
20 | NCCC(=O)N[C@@H](CCl)C(=O)O | > 100 | 0.78 (≈ 4.01 µM) | > 100 | > 100 | 6.25 (≈ 32.1 µM) | > 100 | > 100 | > 100 |  |  |  |  |  |  | 
